What was measured:
CCRF-CEM [1] = assay: Antimitotic activity in human CCRF-CEM cells assessed as decrease in mitotic histone H3 at 1 x GIC50; type: functional; parameters: scale not given: the % may be the effect or the level left
How it was run: (§1)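 CCRF-CEM cells seeded subconfluent at 5 × 10⁵ cells/mL in RPMI 1640 with 10% FCS, 10 mM glutamine, penicillin/streptomycin, 37 °C humidified CO₂. Exposed 24 h at 1× or 5× GIC₅₀; vehicle controls harvested at 24 h. Ethanol-fixed cells labelled with anti-phospho-histone H3 Ser10 and mitotic cells counted by flow cytometry as % of total population.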

CCRF-CEM [2] = assay: Inhibition of DNA synthesis in human CCRF-CEM assessed as assessed as BrdU incorporation at 5 x GIC50 after 24 by flow cytometry; type: functional; parameters: scale not given: the % may be the effect or the level left
How it was run: (§2)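 Culture as for cell cycle work (CCRF-CEM, 24 h, 1× or 5× GIC₅₀). Pulse with 10 μM BrdU for 30 min before harvest. Fixed in 70% ethanol, DNA denatured in 2 M HCl, neutralized with 0.1 M borax. Stained with anti-BrdU and FITC secondary, plus PI 0.1 mg/mL and RNase A. BrdU+ cells counted by flow cytometry.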

CCRF-CEM [3] = assay: Cell cycle arrest in human CCRF-CEM assessed as accumulation at G2/M phase at 1 x GIC50 after 24 hrs by flow cytometry; type: functional
How it was run: (§3)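 Subconfluent CCRF-CEM (5 × 10⁵ cells/mL, RPMI 1640 + 10% FCS, 37 °C CO₂) exposed 24 h at 1× or 5× GIC₅₀, vehicle controls alongside. Cells fixed overnight in 70% ethanol at -20 °C, hypotonic citrate wash, RNase 50 μg/mL, propidium iodide stain, 488 nm flow cytometry. Sub-G1 = particles with PI content below G0/G1 cells. Reported as % of total cells.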

CCRF-CEM [4] = assay: Cell cycle arrest in human CCRF-CEM assessed as accumulation at G1 phase at 5 x GIC50 after 24 hrs by flow cytometry; type: functional; how it was run: as §3
CCRF-CEM [5] = assay: Cell cycle arrest in human CCRF-CEM assessed as accumulation at subG1 phase at 5 x GIC50 after 24 hrs by flow cytometry; type: functional; how it was run: as §3
CCRF-CEM [6] = assay: Inhibition of DNA synthesis in human CCRF-CEM assessed as assessed as BrdU incorporation at 1 x GIC50 after 24 by flow cytometry; type: functional; parameters: scale not given: the % may be the effect or the level left; how it was run: as §2
NCI-H23 = assay: Cytotoxicity against human NCI-H23 cells after 5 days by SRB assay; type: functional; conditions: NCI-H23, 120 h
How it was run: (§4)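 Cells seeded in RPMI (colon, breast, lung lines), MEM (Du145) or F12K (PC3) with 10% FBS, 37 °C overnight. Day-zero plates fixed with cold 10% TCA. Compounds added as 5-fold serial dilutions for 5 days. Fixed, stained with 0.057% SRB in 1% acetic acid, dye solubilized in 10 mM Tris pH 10.5, A500 read. Growth % corrected for day-0 OD; GIC₅₀ from sigmoidal fit.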

CCRF-CEM [7] = assay: Antimitotic activity in human CCRF-CEM cells assessed as decrease in mitotic histone H3 at 5 x GIC50; type: functional; parameters: scale not given: the % may be the effect or the level left; how it was run: as §1
CCRF-CEM [8] = assay: Inhibition of RNA synthesis in human CCRF-CEM assessed as assessed as BrdU incorporation at 5 x GIC50 after 24 by flow cytometry; type: functional; parameters: scale not given: the % may be the effect or the level left
How it was run: (§5)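 CCRF-CEM culture as for cell cycle (24 h, 1× or 5× GIC₅₀). Cells pulsed 30 min with 1 mM bromouridine before harvest. Fixed in 1% paraformaldehyde/0.05% NP-40. Stained with anti-BrdU antibody cross-reacting with BrU, then FITC secondary, PI and RNase A. BrU+ cells quantified by 488 nm flow cytometry.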

PC-3 = assay: Cytotoxicity against human PC3 cells after 5 days by SRB assay; type: functional; conditions: PC-3, 120 h; how it was run: as §4
CCRF-CEM [9] = assay: Cell cycle arrest in human CCRF-CEM assessed as accumulation at subG1 phase at 1 x GIC50 after 24 hrs by flow cytometry; type: functional; how it was run: as §3
CCRF-CEM [10] = assay: Cell cycle arrest in human CCRF-CEM assessed as accumulation at S phase at 5 x GIC50 after 24 hrs by flow cytometry; type: functional; how it was run: as §3
CCRF-CEM [11] = assay: Cell cycle arrest in human CCRF-CEM assessed as accumulation at G1 phase at 1 x GIC50 after 24 hrs by flow cytometry; type: functional; how it was run: as §3
HCT-15 = assay: Cytotoxicity against human HCT15 cells after 5 days by SRB assay; type: functional; conditions: HCT-15, 120 h; how it was run: as §4
CCRF-CEM [12] = assay: Cell cycle arrest in human CCRF-CEM assessed as accumulation at S phase at 1 x GIC50 after 24 hrs by flow cytometry; type: functional; how it was run: as §3
CCRF-CEM [13] = assay: Inhibition of RNA synthesis in human CCRF-CEM assessed as assessed as BrdU incorporation at 1 x GIC50 after 24 by flow cytometry; type: functional; parameters: scale not given: the % may be the effect or the level left; how it was run: as §5
CCRF-CEM [14] = assay: Cell cycle arrest in human CCRF-CEM assessed as accumulation at G2/M phase at 5 x GIC50 after 24 hrs by flow cytometry; type: functional; how it was run: as §3
BT-549 = assay: Cytotoxicity against human BT549 cells after 5 days by SRB assay; type: functional; conditions: BT-549, 120 h; how it was run: as §4
CCRF-CEM [15] = assay: Cytotoxicity against human CCRF-CEM cells after 3 days by XTT assay; type: functional, cell-based; conditions: 72 h
How it was run: (§6)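 Cell viability of CCRF-CEM, HL60 and HeLa cells measured by XTT assay after 72 h incubation with compounds. IC₅₀ taken as mean of 2–4 independent experiments.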

[16] = Cytostatic activity against human Hs578 cells after 5 days by SRB assay; type: functional; conditions: Hs578, 120 h; how it was run: as §4
HL-60 = assay: Cytotoxicity against human HL60 cells after 3 days by XTT assay; type: functional, cell-based; conditions: HL-60, 72 h; how it was run: as §6
HCT-116 = assay: Cytostatic activity against human HCT116 cells after 5 days by SRB assay; type: functional; conditions: HCT-116, 120 h; how it was run: as §4
A549 = assay: Cytostatic activity against human A549 cells after 5 days by SRB assay; type: functional; conditions: A549, 120 h; how it was run: as §4
[17] = Cytotoxicity against human HeLaS3 cells after 3 days by XTT assay; type: functional, cell-based; conditions: HeLa S3, 72 h
DU-145 [18] = assay: Cytostatic activity against human DU145 cells after 5 days by SRB assay; type: functional; conditions: DU-145, 120 h; how it was run: as §4
CCRF-CEM [19] = assay: Inhibition of DNA synthesis in human CCRF-CEM assessed as assessed as BrdU incorporation after 24 by flow cytometry; type: functional
DU-145 [20] = assay: Cellular uptake ion human DU145 cells assessed as monophosphate level measured per million cells after 24 hrs; type: functional
How it was run: (§7)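 Du145 cells incubated with 10 μM compound for 6 or 24 h, PBS-washed, trypsinized, pelleted, spun through Nyosil M25 oil. Extracts analysed by LC/MS/MS for parent nucleoside, monophosphate and triphosphate. Standards and QC samples prepared in untreated-cell extracts. Expressed as pmol per million cells.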

DU-145 [21] = assay: Cellular uptake ion human DU145 cells measured per million cells after 6 hrs; type: functional; how it was run: as §7
DU-145 [22] = assay: Cellular uptake ion human DU145 cells assessed as triphosphate level measured per million cells after 6 hrs
DU-145 [23] = assay: Cellular uptake ion human DU145 cells measured per million cells after 24 hrs; type: functional; how it was run: as §7
DU-145 [24] = assay: Cellular uptake ion human DU145 cells assessed as monophosphate level measured per million cells after 6 hrs; type: functional; how it was run: as §7
DU-145 [25] = assay: Cellular uptake ion human DU145 cells assessed as triphosphate level measured per million cells after 24 hrs
CCRF-CEM [26] = assay: Inhibition of RNA synthesis in human CCRF-CEM assessed as assessed as BrdU incorporation after 24 by flow cytometry; type: functional

Structure (SMILES) | Activity (CCRF-CEM [1]) [%] | Activity (CCRF-CEM [2]) [%] | Activity (CCRF-CEM [3]) [%] | Activity (CCRF-CEM [4]) [%] | Activity (CCRF-CEM [5]) [%] | Activity (CCRF-CEM [6]) [%] | GI50 (NCI-H23) [µM] | Activity (CCRF-CEM [7]) [%] | Activity (CCRF-CEM [8]) [%] | GI50 (PC-3) [µM] | Activity (CCRF-CEM [9]) [%] | Activity (CCRF-CEM [10]) [%] | Activity (CCRF-CEM [11]) [%] | GI50 (HCT-15) [µM] | Activity (CCRF-CEM [12]) [%] | Activity (CCRF-CEM [13]) [%] | Activity (CCRF-CEM [14]) [%] | GI50 (BT-549) [µM] | IC50 (CCRF-CEM [15]) [µM] | GI50 [16] [µM] | also measured
Nc1ccn([C@@H]2O[C@H](CO)[C@@H](O)C2(F)F)c(=O)n1 [GEMCITABINE] | 0.78 | 9.5 | 0.6 | 67.1 | 54 | 56.7 | 0.002 | 0.53 | 44.8 | 0.006 | 24.1 | 30.5 | 27.1 | 0.003 | 72.3 | 54.7 | 2.3 | 0.004 | – | – | –
OC[C@H]1O[C@@H](n2cc(F)c3c(-c4cccs4)ncnc32)[C@H](O)[C@@H]1O | 0.85 | 47 | 9.3 | 40.4 | 43.4 | 56.2 | 1.5 | 0.47 | 5.7 | 0.09 | 17.1 | 50.5 | 43.9 | 0.018 | 46.7 | 28.4 | 9.1 | 0.081 | 0.27 | 0.13 | IC50 (HL-60): 4.3 µM; GI50 (HCT-116): 0.009 µM; GI50 (A549): 0.061 µM; IC50 [17]: 4.3 µM; GI50 (DU-145 [18]): 0.009 µM
OC[C@H]1O[C@@H](n2ccc3c(-c4ccco4)ncnc32)[C@H](O)[C@@H]1O | 1.21 | 31.3 | 12.9 | 46.7 | 60.2 | 54.3 | 0.13 | 0.48 | 4.7 | 0.014 | 16.5 | 44.6 | 44.9 | 0.02 | 42.2 | 28.7 | 6.8 | 0.012 | 0.31 | 0.049 | inhibition (INH) (CCRF-CEM [19]): 31.33%; Activity (DU-145 [20]): 6842 pmol; IC50 (HL-60): 0.81 µM; Activity (DU-145 [21]): 950 pmol; triphosphate (NTP) level (DU-145 [22]): 88.4 pmol; Activity (DU-145 [23]): 207 pmol; Activity (DU-145 [24]): 4124 pmol; GI50 (HCT-116): 0.078 µM; GI50 (A549): 0.088 µM; triphosphate (NTP) level (DU-145 [25]): 109 pmol; inhibition (INH) (CCRF-CEM [26]): 4.7%; IC50 [17]: 0.77 µM; GI50 (DU-145 [18]): 0.007 µM
Nc1nc(Cl)nc2c1ncn2[C@H]1C[C@H](O)[C@@H](CO)O1 [CLADRIBINE] | 0.85 | 13 | 1.9 | 61.6 | 61.5 | 32.1 | – | 0.44 | 41.3 | – | 48 | 30.8 | 73.2 | – | 24.9 | 46.2 | 7.6 | – | – | – | inhibition (INH) (CCRF-CEM [19]): 9.54%; inhibition (INH) (CCRF-CEM [26]): 44.77%
OC[C@H]1O[C@@H](n2ccc3c(-c4cccs4)ncnc32)[C@H](O)[C@@H]1O | 0.87 | 38.3 | 12.2 | 47 | 55 | 55.5 | 0.43 | 0.44 | 3.5 | 0.033 | 13.7 | 47 | 45.5 | 0.078 | 42.2 | 28.5 | 6 | 0.023 | 0.29 | 0.1 | IC50 (HL-60): 1.2 µM; GI50 (HCT-116): 0.049 µM; GI50 (A549): 0.045 µM; IC50 [17]: 8.8 µM; GI50 (DU-145 [18]): 0.009 µM
OC[C@H]1O[C@@H](n2cc(Cl)c3c(-c4ccco4)ncnc32)[C@H](O)[C@@H]1O | – | – | – | – | – | – | – | – | – | – | – | – | – | – | – | – | – | – | 3.8 | > 10 | Activity (DU-145 [20]): 332 pmol; IC50 (HL-60): 21.6 µM; Activity (DU-145 [21]): 20.1 pmol; triphosphate (NTP) level (DU-145 [22]): 19.2 pmol; Activity (DU-145 [23]): 45 pmol; Activity (DU-145 [24]): 164 pmol; GI50 (HCT-116): > 10 µM; GI50 (A549): > 10 µM; triphosphate (NTP) level (DU-145 [25]): 21.2 pmol; IC50 [17]: > 40 µM; GI50 (DU-145 [18]): > 10 µM
OC[C@H]1O[C@@H](n2ccc3c(-c4ccoc4)ncnc32)[C@H](O)[C@@H]1O | 0.84 | 28.9 | 7.1 | 54.4 | 61.2 | 44.6 | 0.28 | 0.39 | 7.2 | 0.096 | 39.8 | 39.7 | 55.6 | 0.086 | 37.3 | 14 | 5.9 | 0.035 | 1.9 | 0.26 | IC50 (HL-60): 1.5 µM; GI50 (HCT-116): 0.092 µM; GI50 (A549): 0.073 µM; IC50 [17]: 4.6 µM; GI50 (DU-145 [18]): 0.036 µM

Source: ChEMBL document CHEMBL1156780, “6-(Het)aryl-7-deazapurine ribonucleosides as novel potent cytostatic agents” (J Med Chem, 2010)
